Source: ChEMBL document CHEMBL1649391, “A systematic protocol for the characterization of Hsp90 modulators” (Bioorg Med Chem, 2011)
Active and inactive are the calls of the source. The calls are words filed in the database; no cut-off is given here.

Experiments:
[1] = molecular target: Heat shock protein HSP 90-beta (Homo sapiens) (UniProt P08238); assay: Inhibition of HSP90 in human MCF7 cells assessed as degradation of Hsp70 protein up to 50 uM after 48 hrs by Western blotting; format: cell-based
Heat shock protein HSP 90-beta (Homo sapiens), sequence (P08238 whole entry): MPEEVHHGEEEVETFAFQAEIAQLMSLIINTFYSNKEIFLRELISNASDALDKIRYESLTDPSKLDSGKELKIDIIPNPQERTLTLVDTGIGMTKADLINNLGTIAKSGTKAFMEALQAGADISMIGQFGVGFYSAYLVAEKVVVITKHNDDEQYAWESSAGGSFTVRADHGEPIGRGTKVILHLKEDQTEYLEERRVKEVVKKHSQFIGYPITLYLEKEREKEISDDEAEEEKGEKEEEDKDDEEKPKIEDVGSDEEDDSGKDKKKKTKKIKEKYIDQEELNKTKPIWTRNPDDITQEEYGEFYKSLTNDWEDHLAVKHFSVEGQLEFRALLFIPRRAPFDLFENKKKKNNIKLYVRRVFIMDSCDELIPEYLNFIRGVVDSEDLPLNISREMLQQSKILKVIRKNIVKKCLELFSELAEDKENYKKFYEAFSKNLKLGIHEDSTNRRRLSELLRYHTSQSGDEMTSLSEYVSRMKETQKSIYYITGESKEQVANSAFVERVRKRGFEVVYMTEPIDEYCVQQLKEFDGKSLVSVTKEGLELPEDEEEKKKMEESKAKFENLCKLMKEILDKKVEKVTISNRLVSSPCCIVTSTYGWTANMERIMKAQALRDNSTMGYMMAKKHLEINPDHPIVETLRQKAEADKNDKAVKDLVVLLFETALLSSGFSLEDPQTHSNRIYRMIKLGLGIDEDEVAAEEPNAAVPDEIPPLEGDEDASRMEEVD
Method in brief: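 MCF-7 cells were grown in DMEM/F-12 with nonessential amino acids, 2 mM glutamine, penicillin/streptomycin and 10% FBS at 37 °C and 5% CO2. Cells were seeded at 1×10⁶ per dish and left to attach overnight. They were then exposed to varying compound concentrations for 48 h, harvested, and Western blotted for Hsp90 client proteins and Hsp70.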

[2] = molecular target: Heat shock protein HSP 90-beta (Homo sapiens) (UniProt P08238); assay: Displacement of geldanamycin bound sepharose from HSP90 after 5 mins by affinity chromatography analysis
Method in brief: (§1)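 Lysate with the ATP-regenerating mix was preincubated for 5 min at 37 °C, then loaded onto novobiocin-epoxy-sepharose or onto geldanamycin-derivatized AffiGel beads blocked with BSA. Columns were washed with 20 volumes of buffer containing 0.15 M NaCl. Bound Hsp90 was eluted with a linear 0–5 mM compound gradient in the dark at 4 °C. Eluates were run on 12.5% SDS-PAGE and immunoblotted for Hsp90.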

[3] = molecular target: T1, Heat shock protein HSP 90 (Oryctolagus cuniculus) (UniProt P11500); assay: Modulation proteolytic fingerprint of HSP90 in rabbit reticulocyte lysates at 20 uM after 5 mins by SDS-PAGE analysis in presence of 125 ug/ml of trypsin
T1 sequence (whole entry): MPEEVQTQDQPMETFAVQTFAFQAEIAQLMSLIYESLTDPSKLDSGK
Method in brief: (§2)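 TnT rabbit reticulocyte lysate (50% v/v) with an ATP-regenerating system (10 mM creatine phosphate, 20 units/mL creatine phosphokinase) and 75 mM KCl. Drug or vehicle was added for 5 min at 37 °C, then the mix was chilled. TPCK-trypsin (0, 50 or 125 μg/ml) was added on ice for 6 min. Reactions were stopped by boiling in SDS sample buffer, then run on SDS-PAGE and Western blotted with antibodies to the Hsp90 N-terminus and C-terminus.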

LNCaP [4] = assay: Antiproliferative activity against human LNCAP cells; format: functional, cell-based
[5] = molecular target: Heat shock protein HSP 90-beta (Homo sapiens) (UniProt P08238); assay: Inhibition of HSP90 binding to Cdc37 in human SKBR-3 cells by Western blotting; format: cell-based
Method in brief: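 SKBr-3 cells were treated for 24 h at 0–10 μM. Cells were lysed in NP-40/molybdate Tris buffer pH 7.4 for 2 h at 4 °C, then centrifuged. Lysate protein (500 μg) was immunoprecipitated with anti-Hsp90 for 2 h, then with protein G agarose overnight at 4 °C. Washed precipitates were immunoblotted for Hsp90 and Cdc37.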

[6] = molecular target: T1, Heat shock protein HSP 90 (Oryctolagus cuniculus); assay: Modulation proteolytic fingerprint of HSP90 in rabbit reticulocyte lysates at 10 uM after 5 mins by SDS-PAGE analysis in presence of 125 ug/ml of trypsin; method in brief: as §2
[7] = molecular target: Heat shock protein HSP 90-beta (Homo sapiens) (UniProt P08238); assay: Displacement of novobiocin bound sepharose from HSP90 after 5 mins by affinity chromatography analysis; method in brief: as §1
[8] = molecular target: Heat shock protein HSP 90-alpha (Homo sapiens) (UniProt P07900); assay: Inhibition of human HSP90alpha expressed in yeast PP30 cells co-expressing HSF-lacZ reporter assessed as inhibition of heat stress-induced response at 100 uM after 3 hrs; format: cell-based
Method in brief: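 Yeast PP30 carrying human Hsp90α as its sole Hsp90 was transformed with a 3×HSE-lacZ reporter and grown at 30 °C in uracil-dropout 2% glucose medium to 2–3×10⁶ cells/ml. Cells were treated with compound, then heat-shocked for 1 h at 39 °C. In lysates, β-galactosidase was read with ONPG in buffer Z pH 7.0 at 30 °C, stopped with Na2CO3, read at OD420 and normalized to protein.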

LNCaP [9] = assay: Ratio of compound IC50 to KU135 IC50 for human LNCAP cells; format: functional
[10] = Ratio of compound IC50 to KU135 IC50 for human LNCaP-LN3 cells; format: functional

Row | SMILES | Activity [1] | Activity [2] | Activity [3] | Activity (LNCaP [4]) | Activity [5] | Activity [6] | other results
1 | O=C(O)CCc1nn(Cc2ccc(Cl)cc2Cl)c2cc(C(F)(F)F)ccc12 | inactive | Active | Active | inactive | Dose-dependent effect | – | –
2 | CO[C@@H]1[C@@H](O)[C@@H](O)[C@H](Oc2ccc3cc(NC(C)=O)c(=O)oc3c2C)OC1(C)C | inactive | – | – | – | – | Active | –
3 | CO[C@@H]1[C@@H](OC(N)=O)[C@@H](O)[C@H](Oc2ccc3c(O)c(NC(=O)c4ccc(O)c(CC=C(C)C)c4)c(=O)oc3c2C)OC1(C)C [NOVOBIOCIN] | inactive | – | – | – | – | Active | Activity [7]: inactive; IC50 (LNCaP [4]): 420 nM; Activity [8]: Active
4 | COc1cccc(-c2cc(C(=O)Nc3cc4ccc(O[C@@H]5OC(C)(C)[C@H](OC)[C@@H](O)[C@H]5O)c(OC)c4oc3=O)ccc2OC)c1 | inactive | – | – | inactive | – | Active | –
5 | CC(=O)O[C@@H]1C[C@H]2C(C)(C)C(=O)C=C[C@]2(C)[C@H]2CC[C@@]3(C)[C@H](c4ccoc4)OC(=O)[C@H]4O[C@]43[C@@]21C | inactive | Active | Active | inactive | Dose-dependent effect | – | –
6 | CO[C@@H]1[C@@H](OC(=O)c2ccc(C)[nH]2)[C@@H](O)[C@@H](Oc2ccc3c(O)c(NC(=O)c4c[nH]c(C(=O)Nc5c(O)c6ccc(O[C@H]7OC(C)(C)[C@H](OC)[C@@H](OC(=O)c8ccc(C)[nH]8)[C@H]7O)c(C)c6oc5=O)c4C)c(=O)oc3c2C)OC1(C)C | inactive | – | – | inactive | – | Active | –
7 | CO[C@@H]1[C@@H](O)[C@@H](O)[C@H](Oc2ccc3cc(NC(=O)CCCCCCC(=O)Nc4cc5ccc(O[C@H]6OC(C)(C)[C@@H](OC)[C@H](O)[C@@H]6O)cc5oc4=O)c(=O)oc3c2C)OC1(C)C | inactive | – | – | – | – | Active | –
8 | COc1cccc(-c2cc(C(=O)Nc3cc4cc(OC)c(OC(C)=O)c(C)c4oc3=O)ccc2OC)c1 | inactive | – | – | – | – | Active | Ratio IC50 (LNCaP [9]): 1000; Ratio IC50 [10]: 1000; Activity [8]: Active
9 | CO[C@@H]1[C@@H](O)[C@@H](O)[C@H](Oc2ccc3cc(NC(C)=O)c(=O)oc3c2)OC1(C)C | inactive | – | – | – | – | Active | –
10 | CC1=C(O)C(=O)C=C2C1=CC=C1[C@@]2(C)CC[C@@]2(C)[C@@H]3C[C@](C)(C(=O)O)CC[C@]3(C)CC[C@]12C | inactive | Active | Active | inactive | Dose-dependent effect | – | –
